Here are results for one molecule from ChEMBL document CHEMBL1671809, “Discovery of phosphoric acid mono-{2-[(E/Z)-4-(3,3-dimethyl-butyrylamino)-3,5-difluoro-benzoylimino]-thiazol-3-ylmethyl} ester (Lu AA47070): a phosphonooxymethylene prodrug of a potent and selective hA(2A) receptor antagonist” (J Med Chem, 2011).

A short description of data set [1]: Plasma clearance in Sprague-Dawley rat at 0.5 mg/kg, iv and 1 mg/kg, po. It is filed as ADME, organism-based. A digest of the protocol: (§1)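 Awake Sprague-Dawley rats carrying a carotid catheter were dosed with 0.5 mg/kg iv or 1 mg/kg po in aqueous 25% cremophore, n = 3 per route. Ten 100 μL blood samples were collected automatically over 20 h. Plasma was assayed by HTLC-MS/MS. Parameters came from a two-compartment model with first-order absorption (po) and elimination.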

The nature of data set [2]: Tmax in Sprague-Dawley rat at 1 mg/kg, po. It is filed as ADME, organism-based. Details: dose 1 mg/kg, route oral. The note with it: in vivo. The method, boiled down:
as §1

In a further data set the test system is Rattus norvegicus. The data set is described as follows: Cmax in Sprague-Dawley rat at 1 mg/kg, po. On the set-up: dose 1 mg/kg, route oral. It is filed as ADME, organism-based. The settings on record: in vivo. The method, boiled down:
as §1

The subject of a further data set is Mus musculus. Briefly: Reversal of haloperidol-induced hypolocomotion in po dosed NMRI mouse administered 30 mins before haloperidol challenge measured for 20 mins. It is filed as functional. The method, boiled down: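 Male NMRI mice (n = 8/group) were given compound po in 25% cremophor/saline, then haloperidol 0.63 mg/kg sc 30 min later. After 15 min they went into photocell activity boxes, and locomotion was recorded for 20 min. ED50 by sigmoidal fit with top 100 and bottom 0.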

The next data set deals with Cytochrome P450 3A4 (Homo sapiens, UniProt P08684). The data set is described as follows: Inhibition of recombinant CYP3A4 after 30 mins. It is filed as ADME. The method, boiled down: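 Recombinant CYP supersomes incubated in phosphate buffer with eight compound concentrations (40-0.02 μM) and fluorogenic substrates. CYP3A4: resorufin benzyl ether 100 μM, 30 min. Fluorescent metabolite read; IC50 relative to uninhibited controls.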
Chain of Cytochrome P450 3A4 (P08684 whole entry): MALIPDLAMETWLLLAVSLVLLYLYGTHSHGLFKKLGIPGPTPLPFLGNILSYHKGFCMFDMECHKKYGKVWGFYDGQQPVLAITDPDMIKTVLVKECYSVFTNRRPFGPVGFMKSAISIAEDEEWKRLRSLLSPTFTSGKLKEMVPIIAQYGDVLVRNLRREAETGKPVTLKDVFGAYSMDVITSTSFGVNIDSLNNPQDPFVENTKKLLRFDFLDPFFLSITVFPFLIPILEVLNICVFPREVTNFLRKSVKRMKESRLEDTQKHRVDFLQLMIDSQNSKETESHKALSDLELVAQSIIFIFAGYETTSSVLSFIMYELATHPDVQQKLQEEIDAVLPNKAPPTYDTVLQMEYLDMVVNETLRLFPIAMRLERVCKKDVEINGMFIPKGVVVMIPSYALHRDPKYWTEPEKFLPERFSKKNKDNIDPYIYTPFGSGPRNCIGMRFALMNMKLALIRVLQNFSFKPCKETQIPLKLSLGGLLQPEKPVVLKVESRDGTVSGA

Data set [3] deals with T1, Adenosine receptor A3 (Homo sapiens) (UniProt P0DMS8).
T1 sequence (whole entry): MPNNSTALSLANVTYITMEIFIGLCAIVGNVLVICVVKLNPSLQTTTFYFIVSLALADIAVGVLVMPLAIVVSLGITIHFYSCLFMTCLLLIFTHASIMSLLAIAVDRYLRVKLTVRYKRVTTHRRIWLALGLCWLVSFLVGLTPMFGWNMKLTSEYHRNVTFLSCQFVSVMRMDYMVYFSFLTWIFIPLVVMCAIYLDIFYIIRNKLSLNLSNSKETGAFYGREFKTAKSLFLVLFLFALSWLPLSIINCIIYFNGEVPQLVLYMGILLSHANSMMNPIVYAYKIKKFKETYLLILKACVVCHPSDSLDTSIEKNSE
Briefly: Displacement of [3H]-AB-MECA from human recombinant adenosine A3 receptor expressed in CHO-K1 cells at 10 uM after 60 mins. It is filed as cell-based. (In general: Loss of bound radioactivity is the signal in a displacement assay; it reports binding, not function.)

In another data set the target is T2, Adenosine receptor A2b (Homo sapiens, UniProt P29275).
T2 sequence (P29275 whole entry): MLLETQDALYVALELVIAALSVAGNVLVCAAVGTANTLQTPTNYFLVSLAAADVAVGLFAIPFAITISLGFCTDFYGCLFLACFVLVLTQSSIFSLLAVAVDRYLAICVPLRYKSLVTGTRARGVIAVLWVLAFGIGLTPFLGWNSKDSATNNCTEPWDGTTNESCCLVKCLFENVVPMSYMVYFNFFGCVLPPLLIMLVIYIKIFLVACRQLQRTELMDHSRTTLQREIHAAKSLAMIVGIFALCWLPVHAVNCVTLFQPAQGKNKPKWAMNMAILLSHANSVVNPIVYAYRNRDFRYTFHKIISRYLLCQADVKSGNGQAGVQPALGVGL
The data set is described as follows: Displacement of [3H]-MRS1754 from human recombinant adenosine A2B receptor expressed in HEK293 cells after 120 mins.

Data set [4] is described as follows: Aqueous solubility of the compound at pH 7.4. It is filed as physicochemical. The settings on record: buffer. The method, boiled down:
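About 5 mg solid was shaken overnight in 1 mL of 25 mM phosphate buffer, pH 7.4, after 3 min sonication; more solid was added if it all dissolved. The suspension was filtered through 0.22 μm PVDF and the solution measured by HPLC against a standard curve.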

Data set [5] is described as follows: Intrinsic clearance in dog hepatocytes at 0.2 uM after 60 mins. It is filed as ADME, cell-based, Canis lupus familiaris, Liver, Hepatocyte. The settings on record: 1 h. A digest of the protocol:
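Pooled cryopreserved hepatocytes: human (three donors), male Sprague-Dawley rat (two donors), male beagle dog (two donors). Cells at 10^6/mL in DMEM with 5 mM HEPES, 37 C, 15 min preincubation; compound at 0.2 μM. Samples at 0-60 min, depletion by LC-MS/MS. t1/2 scaled to CLint with 120 (human, rat) or 240 (dog) million cells/g liver. n = 1.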

A short description of data set [6]: Protein binding in dog serum at 1 uM after 60 mins by LC/MS-MS. It is filed as ADME, cell-free, Canis lupus familiaris. The note with it: read-out: PPB (converted).
The nature of data set [7]: Oral bioavailability in Sprague-Dawley rat at 1 mg/kg. It is filed as ADME, organism-based. The note with it: in vivo. The method, boiled down:
as §1

The target of the next data set is Cytochrome P450 2C19 (Homo sapiens, UniProt P33261). The data set is described as follows: Inhibition of recombinant CYP2C19 after 45 mins. It is filed as ADME. A digest of the protocol: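 Recombinant CYP supersomes incubated in phosphate buffer with eight compound concentrations (40-0.02 μM) and fluorogenic substrates. CYP1A2: 7-ethoxy-3-cyanocoumarin 10 μM, 28 min. CYP2C19: same substrate 50 μM, 45 min. CYP2D6: AMMC 3 μM, 45 min. CYP3A4: resorufin benzyl ether 100 μM, 30 min. Fluorescent metabolite read; IC50 relative to uninhibited controls.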
Chain of Cytochrome P450 2C19 (P33261 whole entry): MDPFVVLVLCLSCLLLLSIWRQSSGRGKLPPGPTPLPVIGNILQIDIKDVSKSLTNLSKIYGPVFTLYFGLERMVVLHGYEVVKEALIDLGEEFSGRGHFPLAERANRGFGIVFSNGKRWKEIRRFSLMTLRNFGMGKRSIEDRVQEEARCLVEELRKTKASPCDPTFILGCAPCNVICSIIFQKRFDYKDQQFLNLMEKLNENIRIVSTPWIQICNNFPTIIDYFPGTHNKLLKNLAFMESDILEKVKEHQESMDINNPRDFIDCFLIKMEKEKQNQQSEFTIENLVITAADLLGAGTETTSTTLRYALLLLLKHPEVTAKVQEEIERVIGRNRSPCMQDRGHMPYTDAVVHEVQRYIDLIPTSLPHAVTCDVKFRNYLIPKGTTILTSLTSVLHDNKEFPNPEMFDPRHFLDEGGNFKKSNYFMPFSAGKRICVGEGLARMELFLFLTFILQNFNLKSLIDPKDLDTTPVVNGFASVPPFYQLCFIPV

In general, Tmax refers to the time at which the peak concentration occurs. What is called Cmax is the peak of the concentration-time curve. One may read the ED50 as the dose at which the effect has come halfway, by size or by number of responders. By IC50 is commonly meant the concentration that gives 50% inhibition. Broadly, the inhibition is the drop in the measured response relative to a control, in per cent. Usually Ki stands for a dissociation constant, usually derived from enzyme kinetics or from competition with a known ligand. For orientation: solubility means the concentration that dissolves in the medium under given conditions. Low readings indicate little dissolved substance, high ones much dissolved substance. In general, bioavailability refers to dose-corrected exposure relative to a reference, in per cent. Read a low bioavailability as poor availability.

In brackets after ≈: the same amount, converted by molar mass. Some results are limits rather than exact numbers.

`CC(C)(C)CC(=O)Nc1c(F)cc(C(=O)Nc2nccs2)cc1F` gave a clearance in data set [1] of 5 mL/min/kg. Besides, in [2], the Tmax stood at 30 min. The molecule also had a Cmax in the data set on Rattus norvegicus of 878 ng/mL. In addition, in the data set on Mus musculus, the Activity entry is “Dose-dependent effect” and the ED50 came to 0.5 mg/kg. Further, at Cytochrome P450 3A4, the IC50 is greater than 40 µM. In addition, in [3], the inhibition was found to be 36%. The inhibitory constant (Ki) at Adenosine receptor A2b is 0.26 µM. This molecule also registered a solubility in [4] of 1 µg/mL (≈ 2.83 µM). The same molecule showed a CL in data set [5] of 346 mL/min. Also, the fraction unbound at 1 h, 1 µM in [6] was 0.13. The molecule also yielded a bioavailability in data set [7] of 88%. The IC50 on Cytochrome P450 2C19 is greater than 40 µM.
